Compounds with a hit are over-represented: about 1.5% of the library has one in this group of screens.
TRAIL sens C8: caspase-8 TRAIL sensitization; inhibition (viability loss, TRAIL sensitization), % at 10 µM; 360,000 tested, 1% active; AID 624354; NB7+C8 cells + TRAIL, ATPlite viability luminescence;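 active = compounds causing at least 50% loss of cell viability in the single-dose screen, relative to plate controls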
PPC-1+TRAIL kill: PPC-1 cancer cell killing with TRAIL present; cell killing (% activity), % at 4 µM or 5 µM; PPC-1 cells + TRAIL, ATPLite viability luminescence; 220,000 tested, 0.41% active;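 active = cell killing above 50% in the first pass at 4 µM, then a duplicate retest at 5 µM averaging 50% or more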
FLuc inh counter: Photinus pyralis luciferase inhibition counter-screen. P08659. ATPLite firefly luciferase biochemical luminescence, 10 min. inhibition, % at 10 µM. 200,000 tested, 1.5% active;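 active = inhibition above about 50% when tested at 10 µM, limit read from the data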
Target sequence (P08659 whole entry, looked up): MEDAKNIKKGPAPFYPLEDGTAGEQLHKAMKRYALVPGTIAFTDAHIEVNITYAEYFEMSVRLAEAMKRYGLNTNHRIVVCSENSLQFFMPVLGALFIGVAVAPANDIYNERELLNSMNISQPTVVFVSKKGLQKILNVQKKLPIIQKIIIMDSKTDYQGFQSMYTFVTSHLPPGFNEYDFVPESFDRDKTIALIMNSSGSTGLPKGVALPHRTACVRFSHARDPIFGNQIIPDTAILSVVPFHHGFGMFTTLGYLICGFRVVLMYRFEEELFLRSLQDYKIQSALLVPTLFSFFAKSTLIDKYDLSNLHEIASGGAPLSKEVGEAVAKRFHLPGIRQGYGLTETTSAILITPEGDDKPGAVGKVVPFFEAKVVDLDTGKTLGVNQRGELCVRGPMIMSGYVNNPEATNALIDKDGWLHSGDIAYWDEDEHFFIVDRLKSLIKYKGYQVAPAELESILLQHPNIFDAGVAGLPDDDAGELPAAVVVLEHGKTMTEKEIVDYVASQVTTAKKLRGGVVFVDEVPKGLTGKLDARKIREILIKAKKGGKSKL
FLuc act counter: affects firefly luciferase, flagging false hits in luciferase stimulation screens; P08659; ATPlite luciferase biochemical, luminescence, 10 min; 0 = ATP-free wells, 1 = DMSO control; activation factor at 10 µM; 200,000 tested, under 10 active; AID 1027;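 active = luciferase activation factor, scaled between plate controls, of at least 2 with compound at 10 µM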
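Assay system: Luciferase/luciferin detection reagent, cell-free biochemical luciferase assay / Read-out: luciferase activation / Benchmarks: No-ATP low control, compound-free enzyme-plus-ATP high control / Medium: PBS buffer for ATP / Detection: luminescence measurement of luciferase light output / Schedule: 10 min at ambient temperature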
Each line names hits and unclear results; the compound was inactive in the other large screens.

Clc1ccc(-n2ncc3c(N4CCCC4)ncnc32)cc1	TRAIL sens C8 55, FLuc inh counter 75
c1ccc(N2CCN(c3nc4cc5c(cc4s3)OCO5)CC2)cc1	none
Cc1cc(C)nc(Nc2n[nH]c(-c3ccccc3Cl)n2)n1	FLuc inh counter 57.6
CC(=O)c1cc(F)ccc1OCC(=O)Nc1ccc2c(c1)OCO2	TRAIL sens C8 66 (no result: PPC-1+TRAIL kill, FLuc inh counter, FLuc act counter)
O=C(Nc1nc2ccc(F)cc2s1)C1=COCCO1	none (no result: PPC-1+TRAIL kill, FLuc inh counter, FLuc act counter)
CC(C)c1onc(C(=O)N2CCN(C(c3ccccc3)c3ccccc3)CC2)c1[N+](=O)[O-]	TRAIL sens C8 91
CC(C)c1ccc(/C=N\NC(=O)c2ccc(Cn3cccn3)o2)cc1	FLuc inh counter 72
Cc1oc(-c2ccccc2)nc1CC(=O)O	none
COc1ccc(NC(=O)Nc2cccs2)cc1Cl	FLuc inh counter 58
CCCN1C(=O)c2cc(C(=O)Nc3ccc(OC)c(OC)c3)ccc2C1Nc1ccc(OC)c(OC)c1 (centres undefined)	none
O=C(N/N=C/c1cn(-c2ccccc2)nc1-c1cc2ccccc2o1)c1cccnc1	TRAIL sens C8 55
CCC(C)(C)NC(=S)Nc1ccc(-c2nc3ccc(C)cc3s2)cc1	none
CC(=Nc1ccccc1)c1sc2ccccc2c1O	FLuc inh counter 60.8
O=C(N/N=C/c1cccnc1)c1ccc([N+](=O)[O-])cc1	FLuc inh counter 67
COc1ccc([C@H]2CC(=O)C=C(c3ccc(F)cc3OCc3ccccc3)C2)cc1OC	none (no result: PPC-1+TRAIL kill, FLuc inh counter, FLuc act counter)
CCN=c1scc(C)n1/N=C/c1ccc(O)c(O)c1O	FLuc inh counter 76
CNC(=O)c1ccsc1NC(=O)c1sc2ccccc2c1Cl	none
COc1ccc(N(C(=O)c2ccco2)C(C(=O)NC2CCCCC2)c2ccccc2)cc1 (centres undefined)	none (no result: PPC-1+TRAIL kill, FLuc inh counter, FLuc act counter)
COC(=O)C1C(=O)c2c([nH]c(C(=O)OC3CCCC3)c2C)CC1C (centres undefined)	FLuc inh counter 56
Cc1ccc(C(=O)N/C(=C\c2ccc(-c3ccccc3[N+](=O)[O-])o2)C(=O)NCCCN(C)C)cc1	TRAIL sens C8 49.3 (no result: PPC-1+TRAIL kill, FLuc inh counter, FLuc act counter)
COc1cccc(-c2[nH]nc3c2C(c2ccoc2)C(C#N)=C(N)O3)c1 (centres undefined)	none
O=C(Nc1nc2cc3c(cc2s1)OCO3)c1ccc(N2C(=O)CCC2=O)cc1	none (no result: FLuc inh counter, FLuc act counter)
O=C(NC(c1ccccc1)c1cc(Cl)c2cccnc2c1O)c1cccnc1 (centres undefined)	none (no result: TRAIL sens C8)
Cc1ccc(NNC(=S)Nc2ccc(C(C)C)cc2)c(C)c1	none
Cc1ccc(N2C(=O)c3ccccc3C2Nc2ccccc2F)nc1 (centres undefined)	none
Fc1ccc(-c2nnc(-c3ccc(Cl)cc3Cl)o2)cc1	TRAIL sens C8 86, FLuc inh counter 89 (no result: PPC-1+TRAIL kill)
CN(C)c1ccc(/C=N\NC(=O)c2csnn2)cc1	FLuc inh counter 60
COc1ccc(C(=O)Nc2ccc3oc(-c4cccc(F)c4)nc3c2)cc1OC	none
Clc1ccc(OCc2nn3c(C4CCCCC4)nnc3s2)cc1	TRAIL sens C8 57.3
O=C(Nc1nccs1)c1sc2ccccc2c1Cl	TRAIL sens C8 74, FLuc inh counter 85
COc1cccc(CNc2ccc(Br)cn2)c1O	FLuc inh counter 62
CC(C)Nc1ncnc2c1cnn2-c1ccc(Cl)cc1	TRAIL sens C8 57, FLuc inh counter 64
COc1ccc(OC)c(C=C2CCc3ccccc3C2=O)c1	none (no result: PPC-1+TRAIL kill, FLuc inh counter, FLuc act counter)
CCOC(=O)c1csc(NC(=O)c2cc(=O)c3ccccc3o2)n1	none
O=C(N/N=C/c1ccncc1)c1ccccn1	none (no result: PPC-1+TRAIL kill, FLuc inh counter, FLuc act counter)
Nc1nc(N)c(-c2cccc(C(F)(F)F)c2)c(Cc2cccc(C(F)(F)F)c2)n1	TRAIL sens C8 78 (no result: PPC-1+TRAIL kill, FLuc inh counter, FLuc act counter)
CS(=O)(=O)c1ccc2nc(NC(=O)CN3C(=O)C4CC=CCC4C3=O)sc2c1 (centres undefined)	none
COc1ccc(-c2nc(SCC(=O)Nc3cccc(S(N)(=O)=O)c3)n[nH]2)cc1	TRAIL sens C8 62 (no result: PPC-1+TRAIL kill, FLuc inh counter, FLuc act counter)
O=C(c1ccccc1)N1CCN(c2ncnc3c2cnn3-c2ccccc2)CC1	none
Cc1ccc(CS(=O)(=O)c2ncc(Cl)c(C(=O)Nc3ccc(OC(F)F)cc3)n2)cc1	TRAIL sens C8 87.9 (no result: PPC-1+TRAIL kill, FLuc inh counter, FLuc act counter)
Cc1ccc(C(=O)OCC(=O)c2cc(C)n(CC3CCCO3)c2C)cc1 (centres undefined)	none
O=C(Nc1ccc(Cl)c(C(F)(F)F)c1)c1ccncc1	none (no result: PPC-1+TRAIL kill)
CC(C)c1nnc(NC(=O)c2ccc3ccccc3c2)s1	none (no result: PPC-1+TRAIL kill, FLuc inh counter, FLuc act counter)
CS(=O)(=O)c1ncc(Cl)c(C(=O)Nc2ccc3ccccc3c2)n1	none
Cc1ccccc1OCC(O)CNC1CCC(NCC(O)COc2ccccc2C)CC1 (centres undefined)	TRAIL sens C8 93 (no result: PPC-1+TRAIL kill, FLuc inh counter, FLuc act counter)
C=CCONC(=O)c1cc(OCC(F)(F)F)ccc1OCC(F)(F)F	none
Cc1ccc2nc(NC(=O)c3ccc4ncsc4c3)sc2c1	none
O=C(O)CCC(=O)N1CC=C(c2ccccc2)CC1	none
Cc1ccc(OCC(=O)Nc2ccc3c(c2)OCO3)c(C)c1	FLuc inh counter 54
Cc1cc(C(=O)COC(=O)c2cccc(NS(C)(=O)=O)c2)c(C)n1CC1CCCO1 (centres undefined)	TRAIL sens C8 58.8 (no result: PPC-1+TRAIL kill, FLuc inh counter, FLuc act counter)
Cc1ccc(C(=O)Nc2nc(=O)n(C(=O)CC(C)C)s2)cc1	none
COc1ccc(NC(=O)c2cccc([N+](=O)[O-])c2)cc1	none
CCOc1ccccc1N1CCN(S(=O)(=O)c2ccc(Cl)s2)CC1	none
CC(=O)N/C(=C\c1ccc2c(c1)OCO2)C(=O)NC(C(=O)O)c1ccccc1 (centres undefined)	none (no result: FLuc inh counter, FLuc act counter)
Clc1ccc(Nc2ncnc3c2cnn3-c2ccccc2)cc1	none
O=C(/C=C/c1ccc([N+](=O)[O-])cc1)Nc1cccnc1	FLuc inh counter 65
Cc1ccc(-c2ccc(SCC(=O)Nc3ccc4c(c3)OCCO4)nn2)cc1	FLuc inh counter 57
c1ccc2c(c1)CCN(c1nc3cc4c(cc3s1)OCO4)C2	FLuc inh counter 69.2
Cc1cc(C(=O)COC(=O)c2ccccc2NCCO)c(C)n1CC1CCCO1 (centres undefined)	none (no result: PPC-1+TRAIL kill, FLuc inh counter, FLuc act counter)
C(=N\N=C\c1cccs1)/c1cccs1	FLuc inh counter 83
Cc1ccc(Nc2nc(CSc3nnnn3C)cs2)cc1	TRAIL sens C8 51, FLuc inh counter 62
Cc1ccc(NC(=O)CC[C@H]2O[C@@H](n3cnc4c(NC(=O)c5ccccc5)ncnc43)[C@H](O)[C@@H]2O)cc1C	none (no result: PPC-1+TRAIL kill, FLuc inh counter, FLuc act counter)
CC(C)C[C@@H]1NC(=O)[C@H](C(C)C)NC(=O)c2cc([N+](=O)[O-])cc(I)c2NCC[C@@H](C(N)=O)NC1=O	none (no result: TRAIL sens C8)
COc1ccccc1OC(C)C(=O)Nc1nc(-c2ccc(S(=O)(=O)N3CCOCC3)cc2)cs1 (centres undefined)	none
O=C(CC[C@H]1O[C@@H](n2ccc(=O)[nH]c2=O)[C@H](O)[C@@H]1O)NCc1cccc2ccccc12	none (no result: PPC-1+TRAIL kill, FLuc inh counter, FLuc act counter)
Cc1cc(=O)n2[nH]c(-c3ccc(F)cc3)nc2n1	TRAIL sens C8 51, FLuc inh counter 66
Cc1ccc(C(=O)N/N=C\c2ccc[nH]2)cc1[N+](=O)[O-]	TRAIL sens C8 85.8
O=C(N/N=C/C(Cl)=C/c1ccccc1)c1ccccn1	TRAIL sens C8 56, FLuc inh counter 81
O=C(N/N=C/c1ccc(OC(=O)c2ccco2)cc1)c1ccccn1	FLuc inh counter 52
